According to ChEMBL document CHEMBL5661972, “In vitro biological activity of a novel small-molecule inhibitor of polo-like kinase 1” (Mol Cancer Ther, 2007):
Activity calls are given as the source filed them. No cut-off for these calls is given here.

Tests used:
NCI-H460 [1] = assay: Induction of cell cycle arrest in human NCI-H460 cells assessed as accumulation of cells at G1 phase at 1 micromol/L incubated for 72 hrs by propidium iodide staining based flow cytometry analysis (reference value: 58.2 %); type: functional; conditions: dose 1 µmol/L, at 1 µM
Procedure, shortened: (§1)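 Cells seeded in six-well plates at densities that keep them in log growth (HDF 120,000, 60,000 or 30,000; H460 100,000, 50,000 or 25,000 per well for 24, 48 or 72 h). Treated with 1 or 3 μmol/L. Floating and adherent cells collected, ethanol-fixed, permeabilized with Triton X-100 and stained with propidium iodide. DNA content read by flow cytometry as % singlet cells.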

NCI-H460 [2] = assay: Induction of cell cycle arrest in human NCI-H460 cells assessed as accumulation of cells at S phase at 1 micromol/L incubated for 48 hrs by propidium iodide staining based flow cytometry analysis (reference value: 18.5 %); type: functional; conditions: dose 1 µmol/L, at 1 µM
NCI-H460 [3] = assay: Induction of apoptosis in human NCI-H460 cells assessed as PARP cleavage at 5 micromol/L incubated for 22 to 72 hrs by Western blotting analysis; type: functional, cell-based; conditions: dose 5.0 µmol/L, time 22-72 hrs
Procedure, shortened: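 H460 cells seeded at 320,000 per well in six-well plates and given 5 μmol/L for 22, 30, 46, 55 and 72 h. Lysed in caspase assay buffer, run on 4–12% Bis-Tris gels and immunoblotted with an anti-PARP antibody that detects both the 116-kDa intact protein and the 85-kDa fragment.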

NHDF [4] = assay: Induction of cell cycle arrest in human HDF cells assessed as accumulation of cells at S phase at 3 micromol/L incubated for 72 hrs by propidium iodide staining based flow cytometry analysis (reference value: 3.6 %); type: toxicity; conditions: 3 µM, dose 3 µmol/L; procedure, shortened: as §1
NHDF [5] = assay: Induction of cell cycle arrest in human HDF cells assessed as accumulation of cells at Sub-2N phase at 1 micromol/L incubated for 72 hrs by propidium iodide staining based flow cytometry analysis (reference value: 0.7 %); type: toxicity; conditions: 1 µM, dose 1 µmol/L; procedure, shortened: as §1
NHDF [6] = assay: Induction of cell cycle arrest in human HDF cells assessed as accumulation of cells at G1 phase at 3 micromol/L incubated for 72 hrs by propidium iodide staining based flow cytometry analysis (reference value: 85.6 %); type: toxicity; conditions: 3 µM, dose 3 µmol/L; procedure, shortened: as §1
[7] = Selectivity ratio of IC50 for cytotoxicity against human HDF cells to IC50 for antiproliferative activity against human HN5 cells; type: toxicity, cell-based; conditions: HDF cells versus HN5 cells
NHDF [8] = assay: Induction of cell cycle arrest in human HDF cells assessed as accumulation of cells at G1 phase at 1 micromol/L incubated for 48 hrs by propidium iodide staining based flow cytometry analysis (reference value: 72.8 %); type: toxicity; conditions: 1 µM, dose 1 µmol/L; procedure, shortened: as §1
NHDF [9] = assay: Induction of cell cycle arrest in human HDF cells assessed as accumulation of cells at G2-M phase at 1 micromol/L incubated for 24 hrs by propidium iodide staining based flow cytometry analysis (reference value: 22.6 %); type: toxicity; conditions: 1 µM, dose 1 µmol/L; procedure, shortened: as §1
NHDF [10] = assay: Induction of cell cycle arrest in human HDF cells assessed as accumulation of cells at G1 phase at 1 micromol/L incubated for 24 hrs by propidium iodide staining based flow cytometry analysis (reference value: 57.0 %); type: toxicity; conditions: 1 µM, dose 1 µmol/L; procedure, shortened: as §1
[11] = Selectivity ratio of IC50 for cytotoxicity against human HDF cells to IC50 for antiproliferative activity against human NCI-H460 cells; type: toxicity, cell-based; conditions: HDF cells versus NCI-H460 cells, read-out: Ratio IC50
Procedure, shortened: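 HDF (5,000/well) and H460 (2,000/well) cells exposed 3 days to 3-fold dilutions (30–0.00152 μmol/L) in medium with 5% FBS, gentamicin and 0.3% DMSO (low-glucose DMEM for HDF, RPMI 1640 for H460); vehicle controls growing logarithmically. IC50 from each line gives the HDF/H460 ratio.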

HeLa = assay: Antiproliferative activity against human HeLa cells assessed as inhibition of cell growth; type: functional, cell-based
[12] = Cytotoxicity against human HDF cells assessed as inhibition of cell growth; type: toxicity, cell-based; conditions: HDF cells (NHDF, human dermal fibroblasts)
Procedure, shortened: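 Cells grown 3 days in 96-well plates, seeded so vehicle controls stay in log growth (MES-SA/DX5 7,000, MES-SA 6,000, HDF 5,000 per well). Exposed to 3-fold dilutions, 30–0.00152 μmol/L, in medium with 5% FBS, 50 μg/mL gentamicin and 0.3% (v/v) DMSO. HDF medium was low-glucose DMEM; MES-SA lines used McCoy's 5A.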

[13] = Selectivity ratio of IC50 for cytotoxicity against human HDF cells to IC50 for anti-proliferative activity against human HeLa cells; type: toxicity, cell-based; conditions: HDF cells versus HeLa cells, read-out: Ratio IC50
[14] = Selectivity ratio of IC50 for cytotoxicity against human HDF cells to IC50 for antiproliferative activity against human MCF7 cells; type: toxicity, cell-based; conditions: HDF cells versus MCF7 cells, read-out: Ratio IC50
NHDF [15] = assay: Induction of cell cycle arrest in human HDF cells assessed as accumulation of cells at Sub-2N phase at 1 micromol/L incubated for 48 hrs by propidium iodide staining based flow cytometry analysis (reference value: 0.5 %); type: toxicity; conditions: 1 µM, dose 1 µmol/L; procedure, shortened: as §1
NCI-H460 [16] = assay: Induction of cell cycle arrest in human NCI-H460 cells assessed as accumulation of cells at G2-M phase at 3 micromol/L incubated for 72 hrs by propidium iodide staining based flow cytometry analysis (reference value: 18.2 %); type: functional; conditions: dose 3 µmol/L
NCI-H460 [17] = assay: Induction of cell cycle arrest in human NCI-H460 cells assessed as accumulation of cells at Sub-2N phase at 3 micromol/L incubated for 48 hrs by propidium iodide staining based flow cytometry analysis (reference value: 2.5 %); type: functional; conditions: dose 3 µmol/L, at 3 µM
NHDF [18] = assay: Induction of cell cycle arrest in human HDF cells assessed as accumulation of cells at S phase at 1 micromol/L incubated for 48 hrs by propidium iodide staining based flow cytometry analysis (reference value: 4.7 %); type: toxicity; conditions: 1 µM, dose 1 µmol/L; procedure, shortened: as §1
[19] = Selectivity ratio of IC50 for cytotoxicity against human HDF cells to IC50 for antiproliferative activity against human RKO cells; type: toxicity, cell-based; conditions: HDF cells versus RKO cells, read-out: Ratio IC50
NCI-H460 [20] = assay: Induction of cell cycle arrest in human NCI-H460 cells assessed as accumulation of cells at S phase at 3 micromol/L incubated for 48 hrs by propidium iodide staining based flow cytometry analysis (reference value: 18.5 %); type: functional; conditions: dose 3 µmol/L, at 3 µM
[21] = Cytotoxicity against human HDF cells assessed as outgrowth of cells at 3.3 micromol/L incubated for 72 hrs by methylene blue staining based analysis relative to control; type: toxicity, cell-based; conditions: HDF cells (NHDF, human dermal fibroblasts), dose 3.3 µmol/L, read-out: Activity
Procedure, shortened: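 HDF seeded at 1,300 and H460 at 600 per well in 96-well plates. After 24 h, exposed to vehicle (0.3% DMSO) or compound at 0.37–30 μmol/L for 72 h. Wells were then washed with PBS and refed with drug-free medium containing gentamicin. Regrowth was followed by methylene blue staining at set time points over 13 days in total.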

With `COc1cc2ncn(-c3cc(OCc4ccccc4C(F)(F)F)c(C(N)=O)s3)c2cc1OC` [GW843682X] the Activity (NCI-H460 [1]) was 2.5%, the Activity (NCI-H460 [2]) was 24.3% and the Activity (NCI-H460 [3]) was “Active”. The Activity (NHDF [4]) was 8%, the Activity (NHDF [5]) was 1.3% and the Activity (NHDF [6]) was 5.6%. The selectivity ratio [7] was 9, the Activity (NHDF [8]) was 55.3% and the Activity (NHDF [9]) was 27.6%. For the same compound, the Activity (NHDF [10]) was 54.2%, the selectivity ratio [11] was over 10 and the IC50 (HeLa) was 0.11 µM. It also gave an IC50 [12] of 6.14 µM, a selectivity ratio [13] of over 10 and a selectivity ratio [14] of over 10. For the same compound, the Activity (NHDF [15]) was 0.9%, the Activity (NCI-H460 [16]) was 4.7% and the Activity (NCI-H460 [17]) was 20.3%. It also gave an Activity (NHDF [18]) of 7.4%, a selectivity ratio [19] of over 10 and an Activity (NCI-H460 [20]) of 8%. For the same compound, the viability at 72 h, 3.3 µM [21] was about 30%.
